As usually defined, the inhibition is the drop in the measured response relative to a control, in per cent. A lower inhibition goes with a weak effect. By CC50 is commonly meant the concentration at which the toxic effect on the cells reaches its halfway point. The EC50 is the concentration needed to bring the measured effect to its halfway point.

Data set [1] deals with C-X-C chemokine receptor type 4 (Homo sapiens) (UniProt P61073). Description: Displacement of [125I]-CXCL12 from CXCR4 expressed in human Jurkat cells at 10 uM relative to T140. The data set is classed as cell-based. In outline: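 Competition for [125I]-CXCL12 binding to Jurkat cells, test compounds at 10 µM. Percent inhibition expressed relative to that given by the reference peptide T140, set at 100%.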
Chain of C-X-C chemokine receptor type 4 (Homo sapiens) (P61073 whole entry): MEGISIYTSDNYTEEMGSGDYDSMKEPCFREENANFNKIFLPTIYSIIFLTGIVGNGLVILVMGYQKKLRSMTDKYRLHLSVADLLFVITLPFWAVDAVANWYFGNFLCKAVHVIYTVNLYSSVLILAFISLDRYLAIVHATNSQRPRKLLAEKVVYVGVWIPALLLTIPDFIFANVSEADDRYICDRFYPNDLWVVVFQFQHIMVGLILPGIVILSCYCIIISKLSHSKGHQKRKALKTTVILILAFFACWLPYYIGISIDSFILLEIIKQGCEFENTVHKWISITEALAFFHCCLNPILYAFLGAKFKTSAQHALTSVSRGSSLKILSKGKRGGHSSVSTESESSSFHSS

The nature of data set [2]: Cytotoxicity against human MT4 cells assessed as reduction of cell viability. The class given is cell-based.
Data set [3] has as its system Human immunodeficiency virus 1. Briefly: Antiviral activity against X4-tropic HIV1 NL4.3 infected in human MT4 cells assessed as protection from virus-induced cytopathogenicity. The data set is classed as functional, organism-based. The conditions noted are these: Human immunodeficiency virus 1, NL4.3, MT4. The method in brief: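 MT-4 cells infected with X4 HIV-1 strain NL4-3; readout is protection from virus-induced cytopathogenicity. EC50 = concentration giving 50% protection, mean of at least three independent experiments.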

Data set [4] has as its system Human immunodeficiency virus 1. Briefly: Antiviral activity against R5-tropic HIV1 NL(AD8) infected in human PM1 cells expressing CCR5 assessed as protection from virus-induced cytopathogenicity at < 100 uM. The data set is classed as functional, organism-based. (In general: Cytopathic effects are the visible damage that an infection or toxin causes in cultured cells.)

Data set [5] concerns Human immunodeficiency virus 1. Briefly: Antiviral activity against R5-tropic HIV1 NL(AD8) infected in human PM1 cells expressing CCR5 assessed as protection from virus-induced cytopathogenicity. The data set is classed as functional, organism-based. The conditions noted are these: Human immunodeficiency virus 1, NL(AD8).

Calls of active or inactive are those of the source. The rule behind the calls is not given here.

Compound `C[C@H](NC(=O)[C@H](CCCNC(=N)N)NC(=O)c1ccc(CN(Cc2cccnc2)C(=O)c2ccc(F)cc2)cc1)c1cccc2ccccc12` gave an inhibition in data set [1] of 14%. Moreover, in data set [2], the CC50 was found to be 57 µM. The EC50 in data set [3] is above 20 µM.
On the same counts, the results for `C[C@H](NC(=O)[C@H](CCCNC(=N)N)NC(=O)c1ccc(CN(Cc2ccccn2)C(=O)c2ccc(F)cc2)cc1)c1cccc2ccccc12` are 36%, 37 µM and above 20 µM.
In turn, `C[C@H](NC(=O)[C@H](CCCNC(=N)N)NC(=O)c1ccc(CN(CCc2ccncc2)C(=O)c2ccc(F)cc2)cc1)c1cccc2ccccc12` returned an inhibition in data set [1] of 25%. In addition, the 50% cytotoxic concentration (CC50) in data set [2] is 47 µM. Besides, the EC50 in data set [3] was above 20 µM.
Compound `C[C@@H](NC(=O)[C@H](CCCNC(=N)N)NC(=O)c1ccc(CN(Cc2ccc(F)cc2)Cc2cccnc2)cc1)c1cccc2ccccc12` came in with an inhibition in data set [1] of 6%. Moreover, the CC50 in data set [2] worked out at 37 µM. Further, the EC50 in data set [3] was above 20 µM.
As to `C[C@H](NC(=O)[C@H](CCCNC(=N)N)NC(=O)c1ccc(CN(CCc2ccc(F)cc2)CCc2cccnc2)cc1)c1cccc2ccccc12`, the inhibition in data set [1] came to 35%.
In data set [1], `C[C@H](NC(=O)[C@H](CCCNC(=N)N)NC(=O)c1ccc(CN(CCc2ccncc2)CCc2ccc(F)cc2)cc1)c1cccc2ccccc12` gave an inhibition of 51%.
In data set [1], `C[C@H](NC(=O)[C@H](CCCNC(=N)N)NC(=O)c1ccc(CN(Cc2ccncc2)Cc2ccc(F)cc2)cc1)c1cccc2ccccc12` returned an inhibition of 16%. For the same compound, the outcome in data set [4] was inactive. In addition, the CC50 in data set [2] stood at 44 µM. Further, the EC50 in data set [3] came out at 8 µM.
In data set [1], `C[C@H](NC(=O)[C@H](CCCNC(=N)N)NC(=O)c1ccc(CN(Cc2ccc(F)cc2)Cc2ccccn2)cc1)c1cccc2ccccc12` displayed an inhibition of 30%. In addition, in data set [2], the CC50 amounted to 11 µM. Further, the EC50 in data set [3] is above 4 µM.
For the compound `C[C@H](NC(=O)[C@H](CCCNC(=N)N)NC(=O)c1ccc(CN(CCc2ccc(F)cc2)Cc2ccccn2)cc1)c1cccc2ccccc12`, the inhibition in data set [1] is 16%. Besides, the cytotoxic concentration (CC50) in data set [2] stood at 9.9 µM. Further, in data set [3], the EC50 was above 4 µM.
On the same counts, the results for `C[C@H](NC(=O)[C@H](CCCNC(=N)N)NC(=O)c1ccc(CN(Cc2ccncc2)C(=O)c2ccc(F)cc2)cc1)c1cccc2ccccc12` are 13%, 51 µM and above 20 µM.
In data set [1], `C[C@H](NC(=O)[C@H](CCCNC(=N)N)NC(=O)c1ccc(CN(CCc2ccccn2)C(=O)c2ccc(F)cc2)cc1)c1cccc2ccccc12` yielded an inhibition of 0%. Moreover, in data set [2], the CC50 stood at 43 µM. In data set [3], the EC50 is above 20 µM.
`C[C@@H](NC(=O)[C@H](CCCNC(=N)N)NC(=O)c1ccc(CN(CCc2ccccn2)C(=O)c2ccc(F)cc2)cc1)c1cccc2ccccc12` came in with an inhibition in data set [1] of 6%. Also, the cytotoxic concentration (CC50) in data set [2] amounted to 41 µM. For the same compound, the EC50 in data set [3] was above 20 µM.
Regarding `C[C@@H](NC(=O)[C@H](CCCNC(=N)N)NC(=O)c1ccc(CN(CCc2ccccn2)Cc2ccc(F)cc2)cc1)c1cccc2ccccc12`, the inhibition in data set [1] is 4%. Moreover, the CC50 in data set [2] was 23 µM. Besides, in data set [3], the EC50 was above 4 µM.
On the same counts, the results for `C[C@@H](NC(=O)[C@H](CCCNC(=N)N)NC(=O)c1ccc(CN(Cc2cccnc2)C(=O)c2ccc(F)cc2)cc1)c1cccc2ccccc12` are 11%, 45 µM and above 20 µM.
The compound `C[C@@H](NC(=O)[C@H](CCCNC(=N)N)NC(=O)c1ccc(CN(Cc2ccccn2)C(=O)c2ccc(F)cc2)cc1)c1cccc2ccccc12` came in with an inhibition in data set [1] of 3%. Moreover, in data set [2], the CC50 worked out at 38 µM. Also, the EC50 in data set [3] was above 20 µM.
As for `COC[C@@H](c1ccc(C(F)(F)F)cc1)N1CCN(C2(C)CCN(C(=O)c3c(C)ncnc3C)CC2)C[C@@H]1C` [VICRIVIROC], in data set [5], the EC50 was found to be 0.055 µM.
`C[C@H](NC(=O)[C@H](CCCNC(=N)N)NC(=O)c1ccc(CN(CCc2ccc(F)cc2)Cc2ccncc2)cc1)c1cccc2ccccc12`: in data set [1], the inhibition is 26%.
`C[C@@H](NC(=O)[C@H](CCCNC(=N)N)NC(=O)c1ccc(CN(CCc2ccc(F)cc2)Cc2cccnc2)cc1)c1cccc2ccccc12` yielded an inhibition in data set [1] of 79%. Also, the outcome in data set [4] was inactive. Further, the CC50 in data set [2] stood at 47 µM. In addition, the EC50 in data set [3] was 11 µM.
In the case of `C[C@@H](NC(=O)[C@H](CCCNC(=N)N)NC(=O)c1ccc(CN(Cc2ccncc2)Cc2ccc(F)cc2)cc1)c1cccc2ccccc12`, the inhibition in data set [1] is 12%. In data set [2], the CC50 stood at 39 µM. For the same compound, the EC50 in data set [3] was above 20 µM.
`C[C@@H](NC(=O)[C@H](CCCNC(=N)N)NC(=O)c1ccc(CN(Cc2ccncc2)C(=O)c2ccc(F)cc2)cc1)c1cccc2ccccc12` displayed an inhibition in data set [1] of 6%. Moreover, the 50% cytotoxic concentration (CC50) in data set [2] stood at 45 µM. Besides, the EC50 in data set [3] was above 20 µM.
`C[C@@H](NC(=O)[C@H](CCCNC(=N)N)NC(=O)c1ccc(CN(CCc2ccncc2)Cc2ccc(F)cc2)cc1)c1cccc2ccccc12` came in with an inhibition in data set [1] of 16%.
`C[C@@H](NC(=O)[C@H](CCCNC(=N)N)NC(=O)c1ccc(CN(CCc2ccc(F)cc2)CCc2cccnc2)cc1)c1cccc2ccccc12` gave an inhibition in data set [1] of 69%. Also, in data set [4], the result was inactive. For the same compound, the CC50 in data set [2] was determined as 11 µM. For the same compound, the EC50 in data set [3] was above 11 µM.
Regarding `C[C@@H](NC(=O)[C@H](CCCNC(=N)N)NC(=O)c1ccc(CN(Cc2ccc(F)cc2)Cc2ccccn2)cc1)c1cccc2ccccc12`, the inhibition in data set [1] was determined as 0%. Besides, in data set [2], the CC50 came to 35 µM. Besides, in data set [3], the EC50 was above 20 µM.
`C[C@@H](NC(=O)[C@H](CCCNC(=N)N)NC(=O)c1ccc(CN(CCc2ccc(F)cc2)Cc2ccncc2)cc1)c1cccc2ccccc12`: the inhibition in data set [1] turned out to be 44%.
In the case of `C[C@@H](NC(=O)[C@H](CCCNC(=N)N)NC(=O)c1ccc(CN(CCc2cccnc2)Cc2ccc(F)cc2)cc1)c1cccc2ccccc12`, in data set [1], the inhibition stood at 24%.
In the case of `C[C@@H](NC(=O)[C@H](CCCNC(=N)N)NC(=O)c1ccc(CN(CCc2ccncc2)C(=O)c2ccc(F)cc2)cc1)c1cccc2ccccc12`, the inhibition in data set [1] came out at 12%.
For the compound `C[C@@H](NC(=O)[C@H](CCCNC(=N)N)NC(=O)c1ccc(CNC(=O)c2ccc(C(F)(F)F)cc2)cc1)c1cccc2ccccc12`, the CC50 in data set [2] was found to be 66 µM. Moreover, in data set [3], the EC50 amounted to 7.4 µM.
In data set [1], `C[C@H](NC(=O)[C@H](CCCNC(=N)N)NC(=O)c1ccc(CNCc2ccccn2)cc1)c1cccc2ccccc12` gave an inhibition of 100%. For the same compound, in data set [2], the CC50 was 80 µM. Besides, the EC50 in data set [3] amounted to 0.33 µM.
In turn, `N=C(N)NCCC[C@@H]1NC(=O)[C@H](CCCNC(=N)N)NC(=O)[C@@H](Cc2ccc(O)cc2)NC(=O)CNC(=O)[C@H](Cc2ccc3ccccc3c2)NC1=O` returned an inhibition in data set [1] of 100%. Besides, the CC50 in data set [2] was above 10 µM.
Turning to `C[C@@H](NC(=O)[C@H](CCCNC(=N)N)NC(=O)c1ccc(CN(CCc2ccc(F)cc2)CCc2ccccn2)cc1)c1cccc2ccccc12`, the inhibition in data set [1] is 13%. Also, the CC50 in data set [2] stood at 27 µM. Also, in data set [3], the EC50 was above 20 µM.
Turning to `C[C@@H](NC(=O)[C@H](CCCNC(=N)N)NC(=O)c1ccc(CN(CCc2ccncc2)CCc2ccc(F)cc2)cc1)c1cccc2ccccc12`, the inhibition in data set [1] worked out at 0%.
In data set [1], `C[C@@H](NC(=O)[C@H](CCCNC(=N)N)NC(=O)c1ccc(CN(CCc2cccnc2)C(=O)c2ccc(F)cc2)cc1)c1cccc2ccccc12` yielded an inhibition of 22%.
`C[C@H](NC(=O)[C@H](CCCNC(=N)N)NC(=O)c1ccc(CN(CCc2ccccn2)Cc2ccc(F)cc2)cc1)c1cccc2ccccc12` showed an inhibition in data set [1] of 25%. For the same compound, in data set [2], the CC50 came to 24 µM. Further, the EC50 in data set [3] is above 20 µM.
In data set [1], `C[C@H](NC(=O)[C@H](CCCNC(=N)N)NC(=O)c1ccc(CN(CCc2ccncc2)Cc2ccc(F)cc2)cc1)c1cccc2ccccc12` displayed an inhibition of 20%. Moreover, in data set [4], the result was inactive. Also, the CC50 in data set [2] was determined as 44 µM. In data set [3], the concentration for a half-maximal effect (EC50) was 10 µM.
For the compound `C[C@H](NC(=O)[C@H](CCCNC(=N)N)NC(=O)c1ccc(CN(Cc2ccc(F)cc2)Cc2cccnc2)cc1)c1cccc2ccccc12`, the inhibition in data set [1] was 27%. Moreover, the CC50 in data set [2] is 41 µM. In addition, in data set [3], the half-maximal effective concentration (EC50) is above 20 µM.
In the case of `C[C@H](NC(=O)[C@H](CCCNC(=N)N)NC(=O)c1ccc(CN(CCc2cccnc2)Cc2ccc(F)cc2)cc1)c1cccc2ccccc12`, the inhibition in data set [1] came out at 60%. The result in data set [4] was inactive. The CC50 in data set [2] turned out to be 65 µM. In data set [3], the EC50 was determined as 13 µM.
`C[C@@H](NC(=O)[C@H](CCCNC(=N)N)NC(=O)c1ccc(CN(CCc2ccc(F)cc2)Cc2ccccn2)cc1)c1cccc2ccccc12` yielded an inhibition in data set [1] of 15%.
The compound `C[C@H](NC(=O)[C@H](CCCNC(=N)N)NC(=O)c1ccc(CN(CCc2cccnc2)C(=O)c2ccc(F)cc2)cc1)c1cccc2ccccc12` showed an inhibition in data set [1] of 32%.
Compound `C[C@H](NC(=O)[C@H](CCCNC(=N)N)NC(=O)c1ccc(CN(CCc2ccc(F)cc2)CCc2ccccn2)cc1)c1cccc2ccccc12` had an inhibition in data set [1] of 23%. Further, in data set [2], the CC50 was 13 µM. Besides, the EC50 in data set [3] was above 4 µM.
`Cc1cn([C@H]2C[C@H](N=[N+]=[N-])[C@@H](CO)O2)c(=O)[nH]c1=O` [ZIDOVUDINE]: the CC50 in data set [2] turned out to be 100 µM. For the same compound, the EC50 in data set [3] stood at 0.058 µM.
In the case of `C[C@H](NC(=O)[C@H](CCCNC(=N)N)NC(=O)c1ccc(CN(CCc2ccc(F)cc2)Cc2cccnc2)cc1)c1cccc2ccccc12`, the inhibition in data set [1] is 36%.

These data come from ChEMBL document CHEMBL2029252, “Pharmacophore-based small molecule CXCR4 ligands” (Bioorg Med Chem Lett, 2012).
